Source: ChEMBL document CHEMBL4665738, “Identification of 4-anilino-6-aminoquinazoline derivatives as potential MERS-CoV inhibitors” (Bioorg Med Chem Lett, 2020)

Tests used:
[1] = system: Middle East respiratory syndrome-related coronavirus; assay: Antiviral activity against Middle East respiratory syndrome coronavirus MERS-CoV/KOR/KNIH/002_05_2015 infected in African green monkey Vero cells assessed as reduction in virus induced cytopathic effect after 24 hrs by immunofluorescence assay; type: functional, organism-based; conditions: MERS-CoV/KOR/KNIH/002_05_2015, Vero
[2] = system: Vero; assay: Cytotoxicity against African green monkey Vero cells infected with Middle East respiratory syndrome coronavirus MERS-CoV/KOR/KNIH/002_05_2015 assessed as reduction in cell viability; type: cell-based; conditions: chlorocebus sabaeus
[3] = AUC in rat at 5 mg/kg, po; type: ADME, organism-based; design: dose 5 mg/kg; conditions: in vivo
Method in brief: (§1)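 Rat pharmacokinetic study with separate intravenous (2 mg/kg) and oral (5 mg/kg) dosing arms; reported parameters are means from three rats per experiment.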

[4] = Cytotoxicity against mouse NIH/3T3 cells; type: cell-based, NIH3T3
Method in brief: (§2)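 Cytotoxicity values are given in µM, each against a named cell line: Vero (African green monkey kidney), HFL-1 (human embryonic lung), L929 (NCTC clone 929 mouse fibroblast), NIH 3T3 (mouse embryonic fibroblast) and CHO-K1 (Chinese hamster ovary).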

[5] = AUC in rat at 2 mg/kg, iv; type: ADME, organism-based; design: dose 2 mg/kg; conditions: in vivo; method in brief: as §1
[6] = Oral bioavailability in rat at 5 mg/kg; type: ADME, organism-based; conditions: in vivo
Method in brief: (§3)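 Rats were dosed intravenously at 2 mg/kg or orally at 5 mg/kg. Each parameter is the mean of experiments in three rats.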

[7] = Cytotoxicity against African green monkey Vero cells; type: cell-based; conditions: chlorocebus sabaeus; method in brief: as §2
[8] = Cytotoxicity against CHO-K1 cells; type: cell-based, Cricetulus griseus; conditions: chinese hamster; method in brief: as §2
[9] = Cytotoxicity against mouse L929 cells; type: cell-based; method in brief: as §2
[10] = Metabolic stability in mouse microsomes assessed as parent compound remaining incubated for 30 mins; type: ADME, Microsome; conditions: read-out: Stabilty
Method in brief: (§4)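 Mouse or human liver microsomes were incubated with the compound for 30 min. The read-out is the percentage of original compound remaining.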

[11] = Half life in rat at 2 mg/kg, iv; type: ADME, organism-based; conditions: in vivo; method in brief: as §3
[12] = Volume of distribution at steady state in rat at 2 mg/kg, iv; type: ADME, organism-based; conditions: in vivo, read-out: Vdss; method in brief: as §3
[13] = Clearance in rat at 2 mg/kg, iv; type: ADME, organism-based; conditions: in vivo; method in brief: as §3
[14] = in vivo; conditions: rat, po, 5 mg/kg
[15] = Cytotoxicity against human HFL-1 cells; type: cell-based, HFL1; method in brief: as §2
[16] = Metabolic stability in human microsomes assessed as parent compound remaining incubated for 30 mins; type: ADME, Microsome; conditions: read-out: Stabilty; method in brief: as §4
[17] = Half life in rat at 5 mg/kg, po; type: ADME, organism-based; conditions: in vivo; method in brief: as §3
[18] = Cmax in rat at 5 mg/kg, po; type: ADME, organism-based; design: route oral, dose 5 mg/kg; conditions: in vivo; method in brief: as §3
[19] = molecular target: Voltage-gated inwardly rectifying potassium channel KCNH2 (Homo sapiens, UniProt Q12809); assay: Modulation of human ERG
Sequence of Voltage-gated inwardly rectifying potassium channel KCNH2 (Q12809 whole entry): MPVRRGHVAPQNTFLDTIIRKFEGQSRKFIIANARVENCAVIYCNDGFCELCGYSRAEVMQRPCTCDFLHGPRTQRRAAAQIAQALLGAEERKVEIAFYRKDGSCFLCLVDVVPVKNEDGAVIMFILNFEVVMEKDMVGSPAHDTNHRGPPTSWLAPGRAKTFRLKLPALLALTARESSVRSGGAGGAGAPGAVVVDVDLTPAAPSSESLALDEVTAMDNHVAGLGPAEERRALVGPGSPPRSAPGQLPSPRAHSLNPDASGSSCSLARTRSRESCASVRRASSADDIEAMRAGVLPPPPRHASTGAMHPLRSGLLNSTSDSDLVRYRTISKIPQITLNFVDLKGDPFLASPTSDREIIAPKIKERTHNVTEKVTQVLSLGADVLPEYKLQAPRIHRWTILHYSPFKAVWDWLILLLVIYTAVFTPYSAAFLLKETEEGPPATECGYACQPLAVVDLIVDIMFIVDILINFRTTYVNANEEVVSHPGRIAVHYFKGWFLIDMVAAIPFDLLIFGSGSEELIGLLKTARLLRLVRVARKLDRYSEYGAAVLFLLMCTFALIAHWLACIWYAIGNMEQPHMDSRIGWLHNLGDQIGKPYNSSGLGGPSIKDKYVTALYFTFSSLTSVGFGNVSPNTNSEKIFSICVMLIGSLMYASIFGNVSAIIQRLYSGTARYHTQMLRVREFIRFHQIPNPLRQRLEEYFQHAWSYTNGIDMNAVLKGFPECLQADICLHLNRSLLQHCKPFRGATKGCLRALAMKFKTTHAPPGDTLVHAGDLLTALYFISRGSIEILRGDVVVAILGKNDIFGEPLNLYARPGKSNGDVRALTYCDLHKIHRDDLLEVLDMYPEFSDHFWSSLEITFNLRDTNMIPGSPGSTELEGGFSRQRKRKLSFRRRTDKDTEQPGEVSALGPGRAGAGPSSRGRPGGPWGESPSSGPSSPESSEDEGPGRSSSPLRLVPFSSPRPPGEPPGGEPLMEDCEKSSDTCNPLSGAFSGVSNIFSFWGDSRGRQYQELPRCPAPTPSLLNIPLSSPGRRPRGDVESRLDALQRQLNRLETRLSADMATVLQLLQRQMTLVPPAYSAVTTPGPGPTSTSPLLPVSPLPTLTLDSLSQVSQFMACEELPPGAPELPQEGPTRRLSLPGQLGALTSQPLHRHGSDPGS

Row | Structure (SMILES) | IC50 [1] | CC50 [2] | other results
1 | CC(=O)Nc1ccc2ncnc(Nc3ccc(F)c(Cl)c3)c2c1 | > 25 µM |  | 
2 | COc1cccc(CNc2ccc3ncnc(Nc4ccc(F)c(Cl)c4)c3c2)c1 | 5.6 µM | > 25 µM | 
3 | COc1cccc(CNc2ccc3ncnc(Nc4ccc(C#N)cc4)c3c2)c1 | > 25 µM | > 25 µM | 
4 | Fc1ccc(Nc2ncnc3ccc(NC4CCCCC4)cc23)cc1Cl | 15 µM | > 25 µM | 
5 | COc1cccc(CNc2ccc3ncnc(Nc4ccc(F)cc4)c3c2)c1 | 22.7 µM | > 25 µM | 
6 | Fc1ccc(CNc2ccc3ncnc(Nc4ccc(F)c(Cl)c4)c3c2)cc1 | 4.6 µM | 14.4 µM | 
7 | N#Cc1cccc(/C=C/C(=O)Nc2ccc3ncnc(Nc4ccc(F)c(Cl)c4)c3c2)c1 | > 25 µM |  | 
8 | COc1cccc(CNc2ccc3ncnc(Nc4cccc(C(C)=O)c4)c3c2)c1 | > 25 µM |  | 
9 | O=[N+]([O-])c1cccc(CNc2ccc3ncnc(Nc4ccc(F)c(Cl)c4)c3c2)c1 | 6.1 µM | > 25 µM | 
10 | Fc1ccc(CNc2ccc3ncnc(Nc4ccc(F)c(Cl)c4)c3c2)cc1F | 4.6 µM | 23 µM | 
11 | O=[N+]([O-])c1cccc(CNc2ccc3ncnc(Nc4ccc(C(F)(F)F)cc4)c3c2)c1 | 3.7 µM | > 25 µM | 
12 | COc1cc2ncnc(Nc3ccc(F)c(Cl)c3)c2cc1NCc1cccc(C#N)c1 | 5.8 µM | 13.2 µM | 
13 | N#Cc1cccc(CNc2ccc3ncnc(Nc4ccc(C(F)(F)F)cc4)c3c2)c1 | 3.6 µM | > 25 µM | 
14 | Oc1ccccc1CNc1ccc2ncnc(Nc3ccc(F)c(Cl)c3)c2c1 | 3.6 µM |  | 
15 | Fc1ccc(Nc2ncnc3ccc(NCc4cccc(C(F)(F)F)c4)cc23)cc1Cl | 2.3 µM | 9.2 µM | 
16 | COc1ccccc1CNc1ccc2ncnc(Nc3ccc(F)c(Cl)c3)c2c1 | 3.8 µM | > 25 µM | 

Row | Structure (SMILES) | IC50 [1] | CC50 [2] | other results
17 | N#Cc1cccc(C(=O)Nc2ccc3ncnc(Nc4ccc(F)c(Cl)c4)c3c2)c1 | > 25 µM |  | 
18 | O=[N+]([O-])c1ccc(CNc2ccc3ncnc(Nc4ccc(F)c(Cl)c4)c3c2)cc1 | 2.7 µM | > 25 µM | 
19 | O=[N+]([O-])c1ccccc1CNc1ccc2ncnc(Nc3ccc(F)c(Cl)c3)c2c1 | 3.3 µM | > 25 µM | 
20 | N#Cc1cccc(CNc2cc3c(Nc4ccc(F)c(Cl)c4)ncnc3cc2O)c1 | > 25 µM | > 25 µM | 
21 | N#Cc1ccc(CNc2ccc3ncnc(Nc4ccc(C(F)(F)F)cc4)c3c2)cc1 | 4.1 µM | > 25 µM | 
22 | O=[N+]([O-])c1ccc(CNc2ccc3ncnc(Nc4ccc(C(F)(F)F)cc4)c3c2)cc1 | 3.3 µM | > 25 µM | 
23 | COc1cccc(CNc2ccc3ncnc(Nc4cccc(Cl)c4)c3c2)c1 | > 25 µM | 23 µM | 
24 | N#Cc1cccc(CNc2ccc3ncnc(Nc4ccc(F)c(Cl)c4)c3c2)c1 | 0.157 µM |  | AUC [3]: 570 ng·h/mL; CC50 [4]: > 100 µM; AUC [5]: 1110 ng·h/mL; bioavailability [6]: 21%; CC50 [7]: > 100 µM; CC50 [8]: > 100 µM; CC50 [9]: > 100 µM; remaining at 0.5 h [10]: 60.7%; half-life [11]: 5.9 h; Vd [12]: 6.3 L/kg; clearance [13]: 28.8 mL/min/kg; Tmax [14]: 2 h; CC50 [15]: > 100 µM; remaining at 0.5 h [16]: 56.4%; half-life [17]: 5.5 h; Cmax [18]: 0.2 µg/h; Activity [19]: > 50 µM
25 | N#Cc1ccccc1CNc1ccc2ncnc(Nc3ccc(C(F)(F)F)cc3)c2c1 | > 25 µM | > 25 µM | 
26 | NC(=O)c1cccc(CNc2ccc3ncnc(Nc4ccc(F)c(Cl)c4)c3c2)c1 | > 25 µM |  | 
27 | COc1cccc(CNc2ccc3ncnc(Nc4ccc(C(F)(F)F)cc4)c3c2)c1 | 1.8 µM | > 25 µM | 
28 | N#Cc1ccc(CNc2ccc3ncnc(Nc4ccc(F)c(Cl)c4)c3c2)cc1 | 4.8 µM | > 25 µM | 
29 | COc1cccc(CNc2ccc3ncnc(Nc4ccc(Br)cc4)c3c2)c1 | 7.4 µM | > 25 µM | 
30 | N#Cc1ccccc1CNc1ccc2ncnc(Nc3ccc(F)c(Cl)c3)c2c1 | > 25 µM | > 25 µM | 
31 | CCCCN(CCCC)c1ccc2ncnc(Nc3ccc(F)c(Cl)c3)c2c1 | > 25 µM |  | 
